What was measured:
Format in all cases: functional
[1] = Antioxidant activity assessed as hydroxyl radical scavenging activity at 2.5 mM by electron spin resonance method
In short: (§1)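 ESR spectrometry of radical signal, same settings for hydroxyl and superoxide radicals: magnetic field 335.7 ± 5 mT, power 4 mW at 9.414 GHz, modulation 100 kHz 1 × 0.079 mT, response 0.1 s, amplitude 160, sweep time 2 min, 25 °C. Activity is expressed as % inhibition of the radical signal.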

[2] = Antioxidant activity assessed as superoxide radical scavenging activity at 2.5 mM by electron spin resonance method; in short: as §1
[3] = Antioxidant activity assessed as hydroxyl radical scavenging activity by electron spin resonance method; in short: as §1
[4] = Antioxidant activity assessed as superoxide radical scavenging activity by electron spin resonance method; in short: as §1

| Compound | IC50 [3] [µM] | IC50 [4] [µM] | inhibition [1] [%] | inhibition [2] [%] |
| --- | --- | --- | --- | --- |
| CC(C)C[C@@H]1NC(=O)[C@H](CC(C)C)NC1=O | – | – | 26 | 0 |
| CC(C)C[C@@H]1NC(=O)[C@H](CCC(N)=O)NC1=O | – | – | 19 | 0 |
| CC(C)C[C@@H]1NC(=O)CNC1=O | – | – | 0 | 0 |
| CC(C)C[C@@H]1NC(=O)[C@H](Cc2c[nH]c3ccccc23)NC1=O | 1800 | – | 66 | 0 |
| CC(C)C[C@@H]1NC(=O)[C@H](C)NC1=O | – | – | – | 0 |
| CC(C)C[C@@H]1NC(=O)[C@H](Cc2cnc[nH]2)NC1=O | 850 | – | 83.9 | 0 |
| CC(C)C[C@@H]1NC(=O)[C@H]([C@@H](C)O)NC1=O | – | – | 0 | 0 |
| CC(C)C[C@@H]1NC(=O)[C@H](Cc2ccccc2)NC1=O | – | – | 23.5 | 0 |
| CC(C)C[C@@H]1NC(=O)[C@H](C(C)C)NC1=O | – | – | 12.3 | 0 |
| VITAMIN E | – | – | 37.7 | 32.3 |

Second part, led by results:

| IC50 [3] [µM] | IC50 [4] [µM] | Compound | inhibition [1] [%] | inhibition [2] [%] |
| --- | --- | --- | --- | --- |
| 800 | – | CSCC[C@@H]1NC(=O)[C@H](CC(C)C)NC1=O | 79 | 0 |
| 1000 | – | CC(C)C[C@@H]1NC(=O)[C@H](CO)NC1=O | 95.2 | 0 |
| 4 | – | CC(C)C[C@@H]1NC(=O)[C@H](CC(=O)O)NC1=O | 95 | 0 |
| 1100 | – | CC(C)C[C@@H]1NC(=O)[C@@H]2CCCN2C1=O | 86.2 | 0 |
| 170 | – | CC(C)C[C@@H]1NC(=O)[C@H](CC(N)=O)NC1=O | 96 | 0 |
| 100 | 880 | CC(C)C[C@@H]1NC(=O)[C@H](CS)NC1=O | 88.9 | 83.3 |
| 160 | – | CC(C)C[C@@H]1NC(=O)[C@H](CCCCN)NC1=O | 96 | 0 |
| 80 | – | CC(C)C[C@@H]1NC(=O)[C@H](CCC(=O)O)NC1=O | 97.8 | 0 |

— ChEMBL document CHEMBL1955799, “Cyclic dipeptides exhibit potency for scavenging radicals” (Bioorg Med Chem, 2012)
